In publication PMC4002122 (Chemical Research in Toxicology, 2014):
Where “and” joins values, the source holds several entries; their conditions need not be identical. Identical values can stand only once.

Tests used:
UGT2B17 = molecular target: T1, UGT2B17 (Homo sapiens, UniProt O75795); experiment: Screening of recombinant UGT2B17 for glucuronidation activity; assay type: in vitro ADME; settings: 250 μM substrate, 5 μg protein, 60 min, 37 °C
T1 sequence (O75795 24-530): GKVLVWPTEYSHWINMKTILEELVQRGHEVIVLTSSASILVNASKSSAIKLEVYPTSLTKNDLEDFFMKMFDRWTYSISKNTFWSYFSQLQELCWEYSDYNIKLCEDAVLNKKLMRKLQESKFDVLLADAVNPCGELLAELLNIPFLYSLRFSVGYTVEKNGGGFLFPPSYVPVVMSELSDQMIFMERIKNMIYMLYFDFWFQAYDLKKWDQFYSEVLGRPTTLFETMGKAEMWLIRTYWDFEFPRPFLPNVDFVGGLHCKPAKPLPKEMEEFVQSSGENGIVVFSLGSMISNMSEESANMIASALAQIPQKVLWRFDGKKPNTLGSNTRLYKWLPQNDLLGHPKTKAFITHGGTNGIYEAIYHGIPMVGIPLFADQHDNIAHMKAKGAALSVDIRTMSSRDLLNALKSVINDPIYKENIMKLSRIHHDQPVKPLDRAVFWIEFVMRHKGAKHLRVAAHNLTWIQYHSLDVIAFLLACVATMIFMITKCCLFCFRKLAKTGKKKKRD
Method in brief: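 UGT1A1, 1A3, 1A4 and 1A6–1A10 were His-tagged and expressed in baculovirus-infected Sf9 cells; UGT2B4, 2B7, 2B15 and 2B17 were commercial membranes run per supplier protocol. 5 μg membrane protein with 250 μM substrate, 2 mM UDP-GlcUA, Tris–HCl pH 7.4, MgCl2, saccharolactone, 2% DMSO; 37 °C, 60 min; no-substrate controls. Products measured by HPLC-UV/vis; β-glucuronidase hydrolysis separated O- from carboxyl glucuronides.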

[1] = Glucuronidation by human hepatic microsomes; assay type: in vitro ADME; settings: 60 min, 50 μg of human liver proteins, 0.25 mM substrate, 3 mM UDP-GlcUA
Method in brief: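 Microsomes from individual human livers (10 donors), a pooled liver sample and hepatosomes, or from intestines (13 donors). Substrate dried from ethanol, redissolved in DMSO and sonicated. Incubated 37 °C, 60 min; ethanol stop, centrifuged. Glucuronides measured by reversed-phase HPLC-UV; nmol/mg/min, median and range.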

UGT1A7 = molecular target: T2, UGT1A7 (Homo sapiens, UniProt Q9HAW7); experiment: Steady state kinetics of glucuronidation by recombinant UGT1A7; assay type: in vitro ADME
T2 sequence (Q9HAW7 26-530): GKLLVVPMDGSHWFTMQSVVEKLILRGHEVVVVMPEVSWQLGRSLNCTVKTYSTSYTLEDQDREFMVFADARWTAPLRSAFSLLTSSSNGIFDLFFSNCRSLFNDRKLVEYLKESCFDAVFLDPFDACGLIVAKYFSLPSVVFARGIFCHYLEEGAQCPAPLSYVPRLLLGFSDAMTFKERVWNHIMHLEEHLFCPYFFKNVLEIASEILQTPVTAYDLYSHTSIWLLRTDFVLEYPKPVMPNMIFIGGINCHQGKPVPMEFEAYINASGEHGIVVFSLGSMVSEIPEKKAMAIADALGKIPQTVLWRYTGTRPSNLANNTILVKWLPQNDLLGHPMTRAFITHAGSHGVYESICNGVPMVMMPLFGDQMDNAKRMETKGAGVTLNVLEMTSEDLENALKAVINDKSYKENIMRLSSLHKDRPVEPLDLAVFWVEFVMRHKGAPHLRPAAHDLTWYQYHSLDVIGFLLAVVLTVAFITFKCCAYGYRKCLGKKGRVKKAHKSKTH

UGT1A9 = molecular target: T3, UGT1A9 (Homo sapiens, UniProt O60656); experiment: Steady state kinetics of glucuronidation by recombinant UGT1A9; assay type: in vitro ADME
T3 sequence (O60656 26-530): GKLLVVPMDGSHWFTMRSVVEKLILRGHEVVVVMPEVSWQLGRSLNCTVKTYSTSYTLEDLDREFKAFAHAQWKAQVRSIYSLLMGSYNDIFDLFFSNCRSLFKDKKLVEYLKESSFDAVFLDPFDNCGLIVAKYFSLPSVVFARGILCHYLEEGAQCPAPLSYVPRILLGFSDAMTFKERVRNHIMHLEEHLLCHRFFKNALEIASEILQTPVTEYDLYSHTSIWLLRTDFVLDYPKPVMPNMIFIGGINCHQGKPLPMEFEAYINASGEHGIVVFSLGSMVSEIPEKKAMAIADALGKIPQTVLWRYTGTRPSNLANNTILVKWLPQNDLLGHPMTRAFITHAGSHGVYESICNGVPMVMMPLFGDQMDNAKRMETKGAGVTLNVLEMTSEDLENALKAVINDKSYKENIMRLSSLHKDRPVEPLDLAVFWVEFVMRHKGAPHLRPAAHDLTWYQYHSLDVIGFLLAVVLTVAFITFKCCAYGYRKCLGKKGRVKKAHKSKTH

tubulin = settings: cited from earlier work

Row | glucuronidation activity (glucuronide formed) (UGT2B17) | metabolism with human liver microsomes [1] | NI-12a-COO-gluc formation (UGT1A7; COO-glucuronide) | Ks (UGT1A7; NI-12a-O-gluc formation, USI model) | NI-12a-COO-gluc formation (UGT1A9; COO-glucuronide) | Vmax (UGT1A9; NI-12a glucuronidation) | catalytic efficiency, ratio Vmax/Km (UGT1A9; NI-12a glucuronidation) | kinetic model (UGT1A9; NI-12a-O-gluc formation) | NI-ST-05–N–O-gluc formation (UGT1A7; N–O-glucuronide) | Km at 60 min (UGT1A9; human, pH 7.4) | SMILES | kinetic model (UGT1A7; NI-12a-O-gluc formation) | Vmax (UGT1A9; NI-12a-O-gluc formation) | antitubulin activity (tubulin) | kinetic model (UGT1A9; NI-ST-05–N–O-gluc formation)
1 | No activity | not metabolized |  |  |  |  |  |  |  |  | COc1cc(/C=C/c2cc([N+](=O)[O-])c(O)c([N+](=O)[O-])c2)cc(OC)c1 [DNR-1, (E)-4-(3,5-dimethoxystyryl)-2,6-dinitrophenol] |  |  |  | 
2 |  |  | not produced | 242 ± 133 µM | not produced | 8.3 nm/mg protein/min | 35 µL/min/mg | Michaelis–Menten and M–M |  |  | COc1ccc(/C=C(/C(=O)O)c2cc(OC)c(OC)c(OC)c2)cc1O [NI-12a, (E)-3-(3-hydroxy-4-methoxyphenyl)-2-(3,4,5-trimethoxyphenyl)acrylic acid] | uncompetitive substrate inhibition and USI | 8.3 nmol/mg/min and 8.3 ± 0.52 nmol/mg/min | effective antitubilin agent | 
3 | inactive |  |  |  |  |  |  |  | not produced | < 5 µM | COc1ccc(C=Cc2cc(OC)cc(OC)c2/C=N/O)cc1 [NI-ST-05, (E)-2,4-dimethoxy-6-(4-methoxystyryl)benzaldehyde oxime] |  |  |  | did not fit any of the kinetic models tested
